Results published in ChEMBL document CHEMBL2146445, “Discovery of BIIB042, a Potent, Selective, and Orally Bioavailable γ-Secretase Modulator” (ACS Med Chem Lett, 2011).
The source made the active and inactive calls. No cut-off for these calls is given here.

Experiments:
CHO [1] = experiment: Modulation of gamma-secretase in CHO cells overexpressing APP V717 mutant assessed as effect on amyloid beta40 level after 17 hrs by ELISA; format: cell-based; details: Cricetulus griseus
How it was run: (§1)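 CHO cells overexpressing APP V717F; Aβ42, Aβ40 and Aβ38 quantified together in each well by multiplex Aβ ELISA. EC50 is the mean of at least two determinations.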

[2] = Drug uptake in CF1 mouse brain at 30 mg/kg, po after 4 hrs; format: ADME, organism-based; set-up: dose 30 mg/kg, route oral; details: read-out: Drug uptake
How it was run: (§2)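 Wild-type CF-1 mice received a single oral dose as a solution in ethanol:propylene glycol:10% solutol (1:1:8). Animals were sacrificed 4 h after dosing. Brain and plasma were collected for drug concentration and Aβ levels. Aβ change was expressed relative to vehicle-treated controls.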

Mus musculus [3] = experiment: Antialzheimer activity in CF1 mouse assessed as reduction in amyloid beta42 level in brain at 30 mg/kg, po after 4 hrs by ELISA; format: functional; set-up: scale not given: the % may be the effect or the level left; how it was run: as §2
CHO [4] = experiment: Modulation of gamma-secretase in CHO cells overexpressing APP V717 mutant assessed as increase in amyloid beta38 level after 17 hrs by ELISA; format: cell-based; details: Cricetulus griseus; how it was run: as §1
[5] = Plasma concentration in CF1 mouse at 30 mg/kg, po after 4 hrs; format: ADME, organism-based; set-up: dose 30 mg/kg, route oral
How it was run: (§3)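 Wild-type (CF-1) mice given compound orally as a solution in ethanol:propylene glycol:10% solutol (1:1:8). Animals sacrificed 4 h post-dose; brain and plasma collected for drug exposure and Aβ levels.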

[6] = Modulation of gamma-secretase in CHO cells overexpressing APP V717 mutant assessed as reduction in amyloid beta42 level after 17 hrs by ELISA; format: cell-based; details: Cricetulus griseus; how it was run: as §1
Rattus norvegicus [7] = experiment: Antialzheimer activity in F344 rat assessed as reduction in amyloid beta42 level in brain at 30 mg/kg, po after 4 hrs by ELISA; format: functional, organism-based; set-up: dose 30 mg/kg
Cynomolgus monkey [8] = experiment: Antialzheimer activity in cynomolgus monkey assessed as increase in amyloid beta 38 level in plasma at 10 mg/kg, po at 5 hrs; format: functional, organism-based; set-up: dose 10 mg/kg; details: Macaca fascicularis
Rattus norvegicus [9] = experiment: Antialzheimer activity in Fischer rat assessed as effect on amyloid beta 40 level in brain at 10 mg/kg, po after 4 hrs; format: functional, organism-based; set-up: dose 10 mg/kg
Mus musculus [10] = experiment: Antialzheimer activity in CF1 mouse assessed as effect on amyloid beta 40 level in brain at 10 mg/kg, po; format: functional, organism-based; set-up: dose 10 mg/kg; how it was run: as §2
Cynomolgus monkey [11] = experiment: Antialzheimer activity in cynomolgus monkey assessed as effect on amyloid beta 40 level in plasma at 10 mg/kg, po at 5 hrs; format: functional, organism-based; set-up: dose 10 mg/kg; details: Macaca fascicularis
Rattus norvegicus [12] = experiment: Antialzheimer activity in Fischer rat assessed as increase in amyloid beta 38 level in brain at 10 mg/kg, po after 4 hrs; format: functional, organism-based; set-up: dose 10 mg/kg
Mus musculus [13] = experiment: Antialzheimer activity in CF1 mouse assessed as increase in amyloid beta 38 level in brain at 10 mg/kg, po; format: functional, organism-based; set-up: dose 10 mg/kg; how it was run: as §2
[14] = target: Neurogenic locus notch homolog protein 1 (Homo sapiens) (UniProt P46531); experiment: Inhibition of NICD-mediated HES1 protein expression in human H4 cells at 10 uM after 24 hrs by Western blot analysis; format: cell-based
Neurogenic locus notch homolog protein 1 (Homo sapiens), sequence (P46531 whole entry): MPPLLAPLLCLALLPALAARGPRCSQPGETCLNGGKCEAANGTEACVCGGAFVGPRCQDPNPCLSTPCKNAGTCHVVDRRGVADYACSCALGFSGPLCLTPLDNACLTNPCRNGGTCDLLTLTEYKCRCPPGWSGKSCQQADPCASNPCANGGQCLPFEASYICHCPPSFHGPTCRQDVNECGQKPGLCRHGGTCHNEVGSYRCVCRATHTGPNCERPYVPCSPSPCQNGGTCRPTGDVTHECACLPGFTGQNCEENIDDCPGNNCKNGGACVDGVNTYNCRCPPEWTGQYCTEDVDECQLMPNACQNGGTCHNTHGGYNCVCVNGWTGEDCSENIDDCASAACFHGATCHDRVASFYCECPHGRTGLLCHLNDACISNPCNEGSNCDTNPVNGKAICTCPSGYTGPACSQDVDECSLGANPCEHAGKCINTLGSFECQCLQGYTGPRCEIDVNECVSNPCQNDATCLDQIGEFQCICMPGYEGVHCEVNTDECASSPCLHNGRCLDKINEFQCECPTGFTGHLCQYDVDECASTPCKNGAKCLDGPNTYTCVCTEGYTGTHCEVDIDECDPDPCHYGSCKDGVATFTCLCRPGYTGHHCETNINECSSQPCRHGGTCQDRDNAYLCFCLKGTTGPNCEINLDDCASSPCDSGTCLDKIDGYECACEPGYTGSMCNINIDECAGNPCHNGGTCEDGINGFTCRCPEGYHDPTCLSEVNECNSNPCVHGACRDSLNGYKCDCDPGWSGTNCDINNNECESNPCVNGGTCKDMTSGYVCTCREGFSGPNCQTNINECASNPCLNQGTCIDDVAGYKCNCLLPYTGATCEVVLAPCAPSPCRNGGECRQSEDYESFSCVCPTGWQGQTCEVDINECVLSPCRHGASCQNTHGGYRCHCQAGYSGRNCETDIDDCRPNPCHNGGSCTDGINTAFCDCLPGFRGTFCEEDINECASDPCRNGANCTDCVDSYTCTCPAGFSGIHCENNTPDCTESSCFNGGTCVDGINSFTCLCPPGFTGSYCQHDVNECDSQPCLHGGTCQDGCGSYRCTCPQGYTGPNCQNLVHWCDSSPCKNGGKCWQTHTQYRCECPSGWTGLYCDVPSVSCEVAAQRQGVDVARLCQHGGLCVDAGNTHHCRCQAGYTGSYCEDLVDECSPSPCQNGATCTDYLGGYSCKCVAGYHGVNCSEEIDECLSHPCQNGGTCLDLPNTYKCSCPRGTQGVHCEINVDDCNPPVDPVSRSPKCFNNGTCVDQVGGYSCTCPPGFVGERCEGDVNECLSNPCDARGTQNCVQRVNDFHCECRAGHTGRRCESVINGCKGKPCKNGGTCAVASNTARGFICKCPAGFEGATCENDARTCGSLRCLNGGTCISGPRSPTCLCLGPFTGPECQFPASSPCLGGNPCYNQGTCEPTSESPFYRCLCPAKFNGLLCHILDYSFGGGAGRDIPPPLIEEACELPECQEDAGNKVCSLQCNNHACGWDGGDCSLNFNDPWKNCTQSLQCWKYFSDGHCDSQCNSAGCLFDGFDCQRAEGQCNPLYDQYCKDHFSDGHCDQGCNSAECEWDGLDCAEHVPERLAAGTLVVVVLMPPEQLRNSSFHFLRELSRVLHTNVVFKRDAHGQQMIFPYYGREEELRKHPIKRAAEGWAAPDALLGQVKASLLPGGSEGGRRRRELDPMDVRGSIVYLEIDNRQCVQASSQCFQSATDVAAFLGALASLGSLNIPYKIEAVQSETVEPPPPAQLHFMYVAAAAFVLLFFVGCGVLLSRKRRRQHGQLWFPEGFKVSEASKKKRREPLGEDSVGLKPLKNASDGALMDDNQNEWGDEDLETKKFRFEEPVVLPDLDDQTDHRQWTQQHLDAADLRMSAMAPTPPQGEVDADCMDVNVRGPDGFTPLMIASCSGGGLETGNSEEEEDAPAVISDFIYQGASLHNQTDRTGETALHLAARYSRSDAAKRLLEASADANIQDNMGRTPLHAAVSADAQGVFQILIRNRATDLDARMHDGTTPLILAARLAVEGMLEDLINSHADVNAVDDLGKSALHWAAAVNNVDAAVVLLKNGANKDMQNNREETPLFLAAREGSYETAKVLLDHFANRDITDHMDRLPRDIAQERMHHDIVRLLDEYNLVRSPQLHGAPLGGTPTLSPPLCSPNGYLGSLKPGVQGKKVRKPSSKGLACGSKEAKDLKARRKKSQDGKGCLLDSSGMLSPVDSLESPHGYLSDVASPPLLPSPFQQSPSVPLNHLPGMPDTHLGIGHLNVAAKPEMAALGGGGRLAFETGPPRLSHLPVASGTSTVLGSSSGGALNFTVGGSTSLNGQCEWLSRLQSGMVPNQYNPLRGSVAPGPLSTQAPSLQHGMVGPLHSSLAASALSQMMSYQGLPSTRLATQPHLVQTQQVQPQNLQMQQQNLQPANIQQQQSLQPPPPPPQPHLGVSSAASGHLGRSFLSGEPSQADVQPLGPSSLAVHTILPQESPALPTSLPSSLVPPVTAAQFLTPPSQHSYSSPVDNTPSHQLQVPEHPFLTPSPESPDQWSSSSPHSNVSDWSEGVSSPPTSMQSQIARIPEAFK

[15] = Drug uptake in CF1 mouse brain at 50 mg/kg, po after 4 hrs; format: ADME, organism-based; set-up: dose 50 mg/kg, route oral; details: read-out: Drug uptake; how it was run: as §2
[16] = Plasma concentration in CF1 mouse at 50 mg/kg, po after 4 hrs; format: ADME, organism-based; set-up: dose 50 mg/kg, route oral; how it was run: as §3
Mus musculus [17] = experiment: Antialzheimer activity in CF1 mouse assessed as reduction in amyloid beta42 level in brain at 50 mg/kg, po after 4 hrs by ELISA; format: functional; how it was run: as §2

Structure (SMILES)	concentration at 4 h [2] [µM]	concentration at 4 h [5] [µM]	EC50 [6] [nM]	inhibition [14]	concentration at 4 h [15] [nM]	concentration at 4 h [16] [µM]	Activity (CHO [1])	Activity (Mus musculus [3])	Activity (CHO [4])	Activity (Rattus norvegicus [7])	Activity (Cynomolgus monkey [8])	Activity (Rattus norvegicus [9])	Activity (Mus musculus [10])	Activity (Cynomolgus monkey [11])	Activity (Rattus norvegicus [12])	Activity (Mus musculus [13])	Activity (Mus musculus [17])
CC1CCN(C(c2ccc(C(F)(F)F)cc2)c2ccc(C(C)C(=O)O)cc2-c2ccc(C(F)(F)F)cc2)CC1 (configuration not stated)	14	20.5	180				inactive	inactive	Active								
CC1CCN(C(c2ccc(F)cc2)c2ccc(C(C)(C)C(=O)O)cc2-c2ccc(C(F)(F)F)cc2)CC1 (configuration not stated)	16.1	22.8	450				inactive	30%	Active	inactive							
CC1CCN(C(c2ccc(Cl)cc2)c2ccc(C(C)C(=O)O)cc2-c2ccc(C(F)(F)F)cc2)CC1 (configuration not stated)	19.4	27.1	420				inactive	25%	Active								
CC1CCN([C@H](c2ccc(F)cc2)c2ccc([C@@H](C)C(=O)O)cc2-c2ccc(C(F)(F)F)cc2)CC1				inactive			inactive				Active	inactive	inactive	inactive	Active	Active	
CC(C(=O)O)c1ccc(C(c2ccc(F)cc2)N2CC3CCCC3C2)c(-c2ccc(C(F)(F)F)cc2)c1 (configuration not stated)	12.1	16.3	620				inactive	30%	Active								
CC(C)(C)c1ccc(-c2cc(CC(=O)O)ccc2C(c2ccc(F)cc2)N2CCC(C(F)(F)F)CC2)cc1 (configuration not stated)			560		1000	6.3	inactive		Active								inactive

Now from value to compound, other results behind:

concentration at 4 h [2] [µM]	concentration at 4 h [5] [µM]	EC50 [6] [nM]	inhibition [14]	concentration at 4 h [15] [nM]	concentration at 4 h [16] [µM]	Structure (SMILES)	Activity (CHO [1])	Activity (Mus musculus [3])	Activity (CHO [4])	Activity (Rattus norvegicus [7])	Activity (Cynomolgus monkey [8])	Activity (Rattus norvegicus [9])	Activity (Mus musculus [10])	Activity (Cynomolgus monkey [11])	Activity (Rattus norvegicus [12])	Activity (Mus musculus [13])	Activity (Mus musculus [17])
11.8	29.6	110				CC1CCN(C(c2ccc(F)cc2)c2ccc(C(CC3CC3)C(=O)O)cc2-c2ccc(C(F)(F)F)cc2)CC1 (configuration not stated)	inactive	40%	Active								
25.3	27.2	300				CC(C(=O)O)c1ccc(C(c2ccc(F)cc2)N2CCC(C)(C)CC2)c(-c2ccc(C(F)(F)F)cc2)c1 (configuration not stated)	inactive	30%	Active								
12	20.8	250				CC1CCN(C(c2ccc(F)c(F)c2)c2ccc(C(C)C(=O)O)cc2-c2ccc(C(F)(F)F)cc2)CC1 (configuration not stated)	inactive	40%	Active								
